Article PMC11371828 (Nature Communications, 2024)
Residue numbers refer to the chain shown, from its start. Numbers in names are those of the source. Entries after “also recorded” stand apart in the source; their conditions may differ. Where no end group is shown, it is not given here. MBP = maltose binding protein (fused N-terminally to the peptide)

T1: IKKα(10-667) EE homodimer (Homo sapiens, UniProt O15111, S176E/S180E)
T1 sequence (O15111 10-667 S176E/S180E): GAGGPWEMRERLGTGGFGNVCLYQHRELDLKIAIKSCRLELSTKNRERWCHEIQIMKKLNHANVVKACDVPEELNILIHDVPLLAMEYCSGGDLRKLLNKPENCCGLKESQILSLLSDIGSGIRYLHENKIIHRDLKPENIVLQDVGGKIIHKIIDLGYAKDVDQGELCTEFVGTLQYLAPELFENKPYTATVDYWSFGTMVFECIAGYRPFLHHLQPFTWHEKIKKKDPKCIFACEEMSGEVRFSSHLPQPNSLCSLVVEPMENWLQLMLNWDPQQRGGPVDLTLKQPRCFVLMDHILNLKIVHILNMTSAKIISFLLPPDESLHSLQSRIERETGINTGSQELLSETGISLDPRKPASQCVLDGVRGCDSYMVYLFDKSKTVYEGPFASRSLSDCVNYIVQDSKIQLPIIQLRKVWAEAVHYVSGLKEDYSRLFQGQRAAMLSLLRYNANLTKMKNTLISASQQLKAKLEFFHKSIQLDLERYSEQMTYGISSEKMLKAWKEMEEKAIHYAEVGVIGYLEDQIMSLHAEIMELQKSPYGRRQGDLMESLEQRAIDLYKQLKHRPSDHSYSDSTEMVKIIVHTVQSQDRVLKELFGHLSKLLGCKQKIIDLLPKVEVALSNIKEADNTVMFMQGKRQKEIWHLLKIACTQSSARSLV

T2: 6xHis-IKKβ(1-669) EE (human, UniProt O14920 1-669, S177E | S181E)
T2 sequence (looked up): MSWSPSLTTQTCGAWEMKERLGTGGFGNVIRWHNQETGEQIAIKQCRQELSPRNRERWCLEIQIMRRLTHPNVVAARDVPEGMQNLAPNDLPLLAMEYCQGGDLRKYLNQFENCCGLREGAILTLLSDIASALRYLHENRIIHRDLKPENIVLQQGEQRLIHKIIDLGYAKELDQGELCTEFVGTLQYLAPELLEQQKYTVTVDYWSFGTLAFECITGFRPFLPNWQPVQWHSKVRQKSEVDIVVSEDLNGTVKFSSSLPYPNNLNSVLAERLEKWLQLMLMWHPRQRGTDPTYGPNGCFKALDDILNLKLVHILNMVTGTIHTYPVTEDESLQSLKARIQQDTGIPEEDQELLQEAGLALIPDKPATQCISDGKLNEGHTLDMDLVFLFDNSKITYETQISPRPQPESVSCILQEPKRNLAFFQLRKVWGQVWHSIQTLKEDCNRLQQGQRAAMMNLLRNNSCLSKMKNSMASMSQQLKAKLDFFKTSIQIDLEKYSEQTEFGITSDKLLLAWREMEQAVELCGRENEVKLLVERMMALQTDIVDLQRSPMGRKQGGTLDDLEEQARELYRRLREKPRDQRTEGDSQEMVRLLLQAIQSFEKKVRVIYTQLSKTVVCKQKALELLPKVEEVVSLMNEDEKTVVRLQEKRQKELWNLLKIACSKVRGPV

T3: IKKα(10-667) EE, 6xHis tag removed (UniProt O15111 10-667, S176E | S180E)
T3 sequence (looked up): T1 sequence (O15111 10-667 S176E/S180E)

B1: C308L/R314K IκBα pep (synthetic) (peptide)
peptide: EFTEDELPYDDLVFGGQKLTL-NH2
B2: IκBα pep (synthetic, residues 297-317 of IκBα) (peptide)
peptide: EFTEDELPYDDCVFGGQRLTL
B3: C308L IκBα pep (synthetic) (peptide)
peptide: EFTEDELPYDDLVFGGQRLTL-NH2
B4: MBP-IκBα full length (natural protein, human, UniProt P25963 1-317, looked up)
chain: MFQAAERPQEWAMEGPRDGLKKERLLDDRHDSGLDSMKDEEYEQMVKELQEIRLEPQEVPRGSEPWKQQLTEDGDSFLHLAIIHEEKALTMEVIRQVKGDLAFLNFQNNLQQTPLHLAVITNQPEIAEALLGAGCDPELRDFRGNTPLHLACEQGCLASVGVLTQSCTTPHLHSILKATNYNGHTCLHLASIHGYLGIVELLVSLGADVNAQEPCNGRTALHLAVDLQNPDLVSLLLKCGADVNRVTYQGYSPYQLTWGRPSTRIQQQLGQLTLENLQMLPESEDEESYDTESEFTEFTEDELPYDDCVFGGQRLTL
B5: IkBa C308F (protein, UniProt P25963 1-317, looked up, variant C308F)
NF-kappa-B inhibitor alpha: B4 chain with C308F
B6: MBP-IκBα pep(s) C308L (peptide, UniProt P25963 301-317, looked up)
chain: DELPYDDLVFGGQRLTL
B7: MBP-IκBα(73-317) (domain or fragment, human, UniProt P25963 73-317, looked up)
chain: DGDSFLHLAIIHEEKALTMEVIRQVKGDLAFLNFQNNLQQTPLHLAVITNQPEIAEALLGAGCDPELRDFRGNTPLHLACEQGCLASVGVLTQSCTTPHLHSILKATNYNGHTCLHLASIHGYLGIVELLVSLGADVNAQEPCNGRTALHLAVDLQNPDLVSLLLKCGADVNRVTYQGYSPYQLTWGRPSTRIQQQLGQLTLENLQMLPESEDEESYDTESEFTEFTEDELPYDDCVFGGQRLTL
B8: MBP-IκBα pep(s) C308F (peptide, UniProt P25963 301-317, looked up)
chain: DELPYDDFVFGGQRLTL
B9: IKKβ(1-669) EE, 6xHis tag removed (enzyme, human, UniProt O14920 1-669, looked up)
chain: T2 sequence (looked up)
B10: p100 pep (synthetic, residues 8-29 of p100) (peptide)
peptide: GLDGIIEYDDFKLNSSIVEPKE

Key:
[1] = biological target: T1, IKKα(10-667) EE homodimer; assay: ITC of synthetic YDDΦxΦ peptides with IKKα homodimer; assay type: binding; settings: for ITC binding to IKKα, in words: 25 °C, titration of the IKKα homodimer with synthetic peptide
In short: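 IKKα(10-667) EE was expressed in Sf21 insect cells and purified by Ni-NTA affinity. It was then dialyzed overnight at 4 °C against ITC buffer (20 mM HEPES pH 8.0, 150 mM NaCl, 1 mM TCEP), which was used for all titrations unless otherwise stated.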

[2] = test system: IKKα/β heterodimer (6xHis-IKKβ(1-669) EE, Strep-IKKα(10-667) EE); assay: MBP-pulldown with purified IKKα/β heterodimer; assay type: binding; settings: MBP-IκBα pep(s) vs MBP negative control, Coomassie
In short: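 Heterodimer co-expressed in Sf21 insect cells, purified on Strep-Tactin then Ni-NTA, pre-incubated with 1 mM ATP, MgCl2, β-glycerophosphate, NaF and orthovanadate for 1 h on ice, then gel-filtered in Tris pH 8.0 buffer. MBP-fusion baits expressed in E. coli BL21(DE3), captured on amylose resin. Binding in 20 mM Tris pH 8.0, 150 mM NaCl, 2 mM DTT. Bound proteins Coomassie-stained.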

6xHis-IKKβ(1-669) EE [3] = biological target: T2, 6xHis-IKKβ(1-669) EE; assay: cross-linking
[4] = biological target: B9; assay: ITC
[5] = biological target: T3, IKKα(10-667) EE, 6xHis tag removed; assay: ITC
6xHis-IKKβ(1-669) EE [6] = biological target: T2, 6xHis-IKKβ(1-669) EE; assay: pull-down
[7] = test system: MEF cells KO for IκBα, IκBβ, IκBε; assay: In cellulo degradation of retro-transduced IκBα proteins after TNFα; assay type: cell-based, mouse; settings: retro-transduced IκBα constructs, TNFα 20 ng/ml, compared with wt IκBα
In short: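 Retroviruses came from Phoenix-eco cells (5 × 10^6) transfected with 6 μg pBABE-IκBα plasmid; empty vector was the control. Medium was changed at 6 h and the virus-containing medium collected at 48 h, filtered, and used to infect the MEFs.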

6xHis-IKKβ(1-669) EE [8] = biological target: T2, 6xHis-IKKβ(1-669) EE; assay: pull-down; remark: listed apart in the source
crystal structure = biological target: the molecule itself; assay: crystal structure

EFTEDELPYDDLVFGGQRLTL-NH2 [IκBα pep C308L]
Kd [1]: 0.42 µM

EFTEDELPpYDDLVFGGQRLTL [pY-IκBα pep]
ITC binding to IKKα, in words [1]: too weak to allow for accurate thermodynamic analysis; also recorded: absence of interaction

IκBα pep(s): 17 amino acid peptide, residues 301-317 of IκBα, fused to MBP ({MBP}-DELPYDDCVFGGQRLTL)
binding of the IKKα/β heterodimer in MBP-pulldown, in words [2]: specifically binds

LSSANSLYDDIECFLMELEQPA [IRF7 pep]
ITC binding to IKKα, in words [1]: too weak to allow for accurate thermodynamic analysis; also recorded: binds with weak affinity to IKKα

B1
binding result (6xHis-IKKβ(1-669) EE [3]): binds

B2
Kd [4]: 40 µM
dH [4]: -16.3 kcal/mol
stoichiometry N [4]: 0.63
Kd [5]: 7.7 µM
dH [5]: -14.2 kcal/mol
stoichiometry N [5]: 0.63

B3
Kd [4]: 2.4 µM
dH [4]: -11.5 kcal/mol
stoichiometry N [4]: 0.66

B4
binding result (6xHis-IKKβ(1-669) EE [6]): binds

B5
IκBα degradation after TNFα stimulation, in words [7]: slightly faster compared to that of the wt IκBα protein

B6
binding result (6xHis-IKKβ(1-669) EE [8]): binds

B7
binding result (6xHis-IKKβ(1-669) EE [8]): binds

B8
binding result (6xHis-IKKβ(1-669) EE [8]): binds

B9
binding result (crystal structure): binds

B10
Kd [5]: ~12 µM
dH [5]: ~-13.4 kcal/mol
stoichiometry N [5]: 0.6
